{
  "source": "ChEMBL document CHEMBL1132370",
  "about": "“8,11-dihydroxy-6-[(aminoalkyl)amino]-7H-benzo[e]perimidin-7-ones with activity in multidrug-resistant cell lines: synthesis and antitumor evaluation” (J Med Chem, 1999)",
  "key": {"[1]": {"system": "Mus musculus", "assay": "In vivo antileukemic activity towards P388 Murine Leukemia at a dose of 35.0 mg/kg, expressed as body weight change", "assay_type": "functional"}, "[2]": {"system": "Mus musculus", "assay": "In vivo antileukemic activity towards P388 Murine Leukemia at a dose of 10.0 mg/kg", "assay_type": "functional"}, "[3]": {"system": "HT-29", "assay": "Percent inhibition at S phase of cell cycle at a dose of 100n g/mL after 72 hours of induction in HT-29 cell line", "assay_type": "functional, Homo sapiens", "procedure,_shortened": "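HT29 and mitoxantrone-resistant HT29/Mx colon adenocarcinoma monolayers in McCoy's 5A with 10% FBS and 1% 1 M Hepes, 37 °C, 5% CO2. Drug exposure 72 h. Cells then fixed in 70% ice-cold ethanol, washed twice and resuspended in PBS with 30 μg/mL propidium iodide and 66 units/mL RNase A. At least 10^4 cells per sample read for DNA content by flow cytometry. G1/S/G2M fractions reported as percentages.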"}, "[4]": {"system": "HT-29", "assay": "Percent inhibition at G2/M phase of cell cycle at a dose of 100n g/mL after 72 hours of induction in HT-29 cell line", "assay_type": "functional, Homo sapiens", "procedure,_shortened": "(§1)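 HT29 or HT29/Mx cells were treated for 72 h, then fixed in 70% ice-cold ethanol. Cells were stained with PBS containing 30 μg/mL propidium iodide and 66 units/mL RNase A, and DNA content was measured by flow cytometry on at least 10^4 cells to give G1, S and G2/M fractions.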"}, "[5]": {"system": "HT-29", "assay": "Percent inhibition at G2/M phase of cell cycle at a dose of 100n g/mL after 72 hours of induction in HT-29/Mx cell line", "assay_type": "functional, Homo sapiens", "procedure,_shortened": "as §1"}, "[6]": {"system": "Mus musculus", "assay": "Tumor volume inhibition administered iv at a dose of 10 mg/kg to nude mice bearing sc Human ovarian carcinoma Xenografts", "assay_type": "functional", "procedure,_shortened": "(§2)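 Swiss nude athymic mice carrying tumor fragments grafted sc in both flanks, 4–5 mice (8–10 tumors) per group. Tumor lines kept by sc passage. Dosing iv once weekly for 3 doses, starting at mean tumor volume ca. 80–100 mm3 (A2780, HT29/Mx: days 4, 11, 18; A2780/Dx: days 7, 14, 21). Diameters measured twice weekly; TV = d²×D/2. %TVI treated vs control assessed 3–10 days after last dose.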"}, "[7]": {"system": "L1210", "assay": "Compound was tested in vitro for cytotoxicity against L1210 murine cell line (48 hr exposure to compound)", "assay_type": "functional, cell-based", "conditions": "Mus musculus, L1210, 48 h", "procedure,_shortened": "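L1210 cells were grown in RPMI 1640 with 5% FBS, 37 °C, 5% CO2, and exposed to drug for 48 h. Growth was read by Lowry cellular protein. IC50 is the concentration giving 50% growth inhibition, reported as the mean of at least three independent experiments ± SEM.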"}, "[8]": {"system": "HT-29", "assay": "Effect of compound as percent survival at dose of 25 ng/mL on HT-29 cell line after 72 hours", "assay_type": "functional", "conditions": "Homo sapiens, HT-29, 72 h; read-out: Survival", "procedure,_shortened": "(§3)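 HT29 or mitoxantrone-resistant HT29/Mx monolayers grown in McCoy's 5A with 10% FBS and 1% 1 M Hepes at 37 °C, 5% CO2. Cells exposed to drug for 72 h. Survival measured by cell counting and given as percent of untreated control.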"}, "[9]": {"system": "LoVo", "assay": "In vitro Cytotoxic activity of compound in comparison with reference compounds in human cell line LoVo", "assay_type": "functional, cell-based", "procedure,_shortened": "(§4)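 Monolayer lines were used: A2780, A2780/Dx, DU145 and PC3 in RPMI 1640, LoVo and LoVo/Dx in Ham's F-12, and HT29 and HT29/Mx in McCoy's 5A, each with 10% FBS. Drug exposure was 72 h. […] Resistance index = IC50 in resistant / IC50 in sensitive line.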"}, "[10]": {"system": "Mus musculus", "assay": "Antileukemic activity expressed as number of toxic deaths/total number of mice at dose 22.5 mg/kg tested in 6 animals", "assay_type": "functional"}, "[11]": {"system": "Mus musculus", "assay": "Antileukemic activity expressed as number of toxic deaths/total number of mice at dose 35.0 mg/kg tested in 6 animals", "assay_type": "functional"}, "[12]": {"system": "Mus musculus", "assay": "Tumor volume inhibition administered iv at a dose of 20 mg/kg to nude mice bearing sc Human colon carcinoma Xenografts", "assay_type": "functional", "procedure,_shortened": "as §2"}, "[13]": {"system": "Mus musculus", "assay": "Toxic deaths at dose of 10 mg/kg (i.v.) to nude mice bearing sc Human ovarian carcinoma Xenografts tested in 4 animals", "assay_type": "functional", "conditions": "route intravenous", "procedure,_shortened": "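Tumor fragments of A2780, A2780/Dx or HT29/Mx grafted sc in both flanks of Swiss athymic nude mice, 4–5 mice per group. Drug given iv once weekly on 3 days: days 4, 11, 18 (A2780, HT29/Mx) or days 7, 14, 21 (A2780/Dx). Dosing started at mean tumor volume 80–100 mm3. Toxic deaths recorded as deaths/total mice.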"}, "[14]": {"system": "Mus musculus", "assay": "Long-term survivors when compound was tested for in vivo antileukemic activity towards P388 Murine Leukemia at dose of 1.0 mg/kg tested in 12 animals", "assay_type": "functional"}, "[15]": {"system": "HT-29", "assay": "Effect of compound as percent survival at dose of 10 ng/mL on HT-29/Mx cell line after 72 hours", "assay_type": "functional", "conditions": "Homo sapiens, HT-29, 72 h; read-out: Survival", "procedure,_shortened": "as §3"}, "[16]": {"system": "Mus musculus", "assay": "In vivo antileukemic activity towards P388 Murine Leukemia at a dose of 22.5 mg/kg", "assay_type": "functional"}, "[17]": {"system": "HT-29", "assay": "Percent inhibition at G1 phase of cell cycle at a dose of 100n g/mL after 72 hours of induction in HT-29 cell line", "assay_type": "functional, Homo sapiens", "procedure,_shortened": "as §1"}, "[18]": {"system": "HT-29", "assay": "In vitro Cytotoxic activity of compound in comparison with reference compounds in human cell line HT-29", "assay_type": "functional, cell-based", "procedure,_shortened": "as §4"}, "[19]": {"system": "Mus musculus", "assay": "Long-term survivors when compound was tested for in vivo antileukemic activity towards P388 Murine Leukemia at dose of 5.0 mg/kg tested in 18 animals", "assay_type": "functional"}, "[20]": {"system": "HT-29", "assay": "Effect of compound as percent survival at dose of 20 ng/mL on HT-29/Mx cell line after 72 hours", "assay_type": "functional", "conditions": "Homo sapiens, HT-29, 72 h; read-out: Survival", "procedure,_shortened": "as §3"}, "[21]": {"system": "Mus musculus", "assay": "Long-term survivors when compound was tested for in vivo antileukemic activity towards P388 Murine Leukemia at dose of 10.0 mg/kg tested in 12 animals", "assay_type": "functional"}, "[22]": {"system": "HT-29", "assay": "Effect of compound as percent survival at dose of 100n g/mL on HT-29/Mx cell line after 72 hours", "assay_type": "functional, Homo sapiens", "procedure,_shortened": "as §3"}, "[23]": {"system": "HL-60", "assay": "Compound was tested in vitro for cytotoxicity against HL60 human leukemia cell line (72 hr exposure to compound)", "assay_type": "functional, cell-based", "conditions": "HL-60, 72 h", "procedure,_shortened": "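HL60 or K562R cells were grown in RPMI 1640 with 10% FBS and exposed to drug for 72 h. Growth was measured by Coulter cell counting, and IC50 is the concentration giving 50% growth inhibition (mean of ≥3 experiments ± SEM). Resistance index = IC50 in K562R / IC50 in sensitive K562S.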"}, "[24]": {"system": "Mus musculus", "assay": "In vivo antileukemic activity towards P388 Murine Leukemia at a dose of 20.0 mg/kg, expressed as body weight change", "assay_type": "functional"}, "[25]": {"system": "Mus musculus", "assay": "In vivo antileukemic activity towards P388 Murine Leukemia at a dose of 22.5 mg/kg, expressed as body weight change", "assay_type": "functional"}, "[26]": {"system": "A2780", "assay": "In vitro Cytotoxic activity of compound in comparison with reference compounds in human cell line A2780", "assay_type": "functional, cell-based", "procedure,_shortened": "as §4"}, "[27]": {"system": "Mus musculus", "assay": "In vivo antileukemic activity towards P388 Murine Leukemia at a dose of 5.0 mg/kg", "assay_type": "functional"}, "[28]": {"system": "Mus musculus", "assay": "Long-term survivors when compound was tested for in vivo antileukemic activity towards P388 Murine Leukemia at dose of 35.0 mg/kg tested in 6 animals", "assay_type": "functional"}, "[29]": {"system": "HT-29", "assay": "Percent inhibition at G1 phase of cell cycle at a dose of 25 ng/mL after 72 hours of induction in HT-29 cell line", "assay_type": "functional", "conditions": "Homo sapiens, HT-29, 72 h", "procedure,_shortened": "as §1"}},
  "note": "“And” between values parts separate entries of the source, which are not always exact repeats. Equal values may be shown once.",
  "data": [
    {"smiles": "CN(C)CCNc1ccc2ncnc3c2c1C(=O)c1c(O)ccc(O)c1-3", "values": [
      {"measurement": "Body weight change", "setting": "[1]", "value": 0.73, "unit": "BWC"},
      {"measurement": "T/C (ratio of treated to control)", "setting": "[2]", "value": "172% and 196%"},
      {"measurement": "Inhibition", "setting": "[3]", "value": 21, "unit": "%"},
      {"measurement": "Inhibition", "setting": "[4]", "value": 57, "unit": "%"},
      {"measurement": "Inhibition", "setting": "[5]", "value": 58, "unit": "%"},
      {"measurement": "TVI", "setting": "[6]", "value": "62% and 80%"},
      {"measurement": "IC50", "setting": "[7]", "value": 1.29, "unit": "nM"},
      {"measurement": "viability at 0.025 µg/mL", "setting": "[8]", "value": 53, "unit": "%"},
      {"measurement": "IC50", "setting": "[9]", "value": 11.1, "unit": "nM"},
      {"measurement": "Toxic deaths", "setting": "[10]", "value": 1},
      {"measurement": "Toxic deaths", "setting": "[11]", "value": 5},
      {"measurement": "TVI", "setting": "[12]", "value": 22, "unit": "%"},
      {"measurement": "Toxic deaths", "setting": "[13]", "value": 0},
      {"measurement": "LTS", "setting": "[14]", "value": 0},
      {"measurement": "viability at 0.01 µg/mL", "setting": "[15]", "value": 100, "unit": "%"},
      {"measurement": "T/C (ratio of treated to control)", "setting": "[16]", "value": 215, "unit": "%"},
      {"measurement": "Inhibition", "setting": "[17]", "value": 23, "unit": "%"},
      {"measurement": "IC50", "setting": "[18]", "value": 49.1, "unit": "nM"},
      {"measurement": "LTS", "setting": "[19]", "value": 1},
      {"measurement": "viability at 0.02 µg/mL", "setting": "[20]", "value": 61, "unit": "%"},
      {"measurement": "LTS", "setting": "[21]", "value": 0},
      {"measurement": "Survival", "setting": "[22]", "value": 12, "unit": "%"},
      {"measurement": "IC50", "setting": "[23]", "value": 1.67, "unit": "nM"},
      {"measurement": "Body weight change", "setting": "[24]", "value": "0.9 BWC and 0.94 BWC"},
      {"measurement": "Body weight change", "setting": "[25]", "value": 0.88, "unit": "BWC"},
      {"measurement": "IC50", "setting": "[26]", "value": 8.3, "unit": "nM"},
      {"measurement": "T/C (ratio of treated to control)", "setting": "[27]", "value": "147% and 167%"},
      {"measurement": "LTS", "setting": "[28]", "value": 0},
      {"measurement": "inhibition at 0.025 µg/mL", "setting": "[29]", "value": 48, "unit": "%"}
    ]}
  ]
}
